From ChEMBL document CHEMBL4513216, “Probing the Open Global Health Chemical Diversity Library for Multistage-Active Starting Points for Next-Generation Antimalarials” (ACS Infect Dis, 2020)

Assay: Toxicity liver stage against HepG2, at 10uM
Assay type: cell-based
Parameters: test concentration 10 uM, cell line HepG2-A16-CD81EGFP
Conditions: human, HepG2-A16-CD81EGFP cells; read-out: INHIBITION
Outline: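 Uninfected HepG2-A16-CD81EGFP cells, 3 × 10^3 per well, 1536-well, plated on prespotted compound at 10 μM final, parasite-free screening media added to match infected plates; puromycin 10 μM positive, DMSO 0.5% negative; run in parallel with 48 h PbLuc assay at 37 °C, 5% CO2; viability by CellTiter-Glo luminescence, normalized to controls.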

First: COc1ccc2nc(C[C@@H]3C[C@@H](C(C)C)[C@H](CN)C=C3C)[nH]c2n1
Second: COc1cccc(CCC(=O)Nc2c(C)nn(C)c2C)c1OC
The cytotoxicity at 10 µM of the first is higher: 3.38% for the first, 1.98% for the second.

Going from `COc1ccc(NC(=O)C(c2ccc(OC)cc2)N2CCOCC2)cc1` (centres undefined) to `CN(C)C(=O)c1ccc(OC2CCOCC2)cc1`, the cytotoxicity at 10 µM rises from -3.39% to -2%.

Going from `c1ccc(-c2nnc3sc(CCN4CCCCCC4)nn23)cc1` to `Cc1nn(C)c2cn(CC(=O)N3CCN(c4ccccc4)CC3)nc12`, the cytotoxicity at 10 µM rises from 1.11% to 6.94%.

Compared with `Cc1cccc(NC(=O)c2nn(C3CCS(=O)(=O)C3)c3c2CCCC3)n1` (centres undefined), `CNc1cncc(C2CCCN2C(=O)c2ccc3c(c2)OCCO3)n1` (centres undefined) is lower in cytotoxicity at 10 µM: 10.5% for the first, -2.97% for the second.

First: O=c1[nH]c2ccccc2c2c1CCO2
Second: O=S(=O)(Cc1nc(C2CC2)no1)c1ccccc1F
The cytotoxicity at 10 µM of the first is lower: 6.9% for the first, 8.11% for the second.

Going from `CN1CCN(C(=O)c2ccc(Cn3cc(Br)cn3)cc2)CC1` to `CC(C)(C)n1cc(C(=O)N2CCN(Cc3ccsc3)CC2)cn1`, the cytotoxicity at 10 µM falls from -3.7% to -5.79%.

First: CCN1CCCC(O)(CNCc2ccccc2F)C1 (centres undefined)
Second: OC1(CNCCCN2CCc3ccccc32)CCNC1 (centres undefined)
The cytotoxicity at 10 µM of the first is lower: -5.66% for the first, 11.5% for the second.

Going from `Cc1nn(CCCNC(=O)C2CCN(S(C)(=O)=O)CC2)cc1Cl` to `Cn1ncc(C(=O)N2CCN(CCS(C)(=O)=O)CC2)c1Cl`, the cytotoxicity at 10 µM rises from -1.94% to 4.33%.

Going from `CC(C)S(=O)(=O)N1C[C@@H](O)[C@H](N(C)Cc2ccc(F)cc2)C1` to `CN(Cc1ccccc1)CC1(O)CCCN(Cc2ccc(F)cc2)C1=O` (centres undefined), the cytotoxicity at 10 µM falls from 2.51% to -14.6%.

First: Cc1cc(C)c2nc(C)c(C(=O)N3CCC(N4CCCC4)CC3)cc2c1
Second: CC(C)c1ncc(Cl)c(C(=O)N2CCN(C3CCCC3)CC2)n1
The cytotoxicity at 10 µM of the first is lower: -3.19% for the first, 8.69% for the second.

First: Cc1noc(C2CCCN2C(=O)C2CCC2)n1 (centres undefined)
Second: CC(C)(N)C(=O)N1CCCC1c1cncc(Oc2ccc(F)cc2)n1 (centres undefined)
The cytotoxicity at 10 µM of the first is lower: -12.4% for the first, 1.11% for the second.

Compared with `Cc1cc(C(=O)NCC(F)(F)F)c2c(C3CCCN3)noc2n1` (centres undefined), `Cc1cc(CNC(=O)Cc2c(C)nc3cc(=O)[nH]n3c2C)no1` is lower in cytotoxicity at 10 µM: 6% for the first, -7.36% for the second.

Going from `CCc1ccsc1C(=O)NC(C#N)CC` (centres undefined) to `CCn1cnnc1CNC(=O)NC(C)c1cccs1` (centres undefined), the cytotoxicity at 10 µM falls from 3.15% to -4.92%.

Going from `CCCOc1ccc2c(c1)OCC(C(=O)NC(C)Cn1cccn1)=C2` (centres undefined) to `CCCC1CCCN(C(=O)CCn2cccn2)CC1` (centres undefined), the cytotoxicity at 10 µM falls from 4.46% to -9.48%.

Going from `Cc1cc(CSCc2ccccn2)on1` to `CC(C)(C)c1cc(NC(=O)C2COCCO2)n(-c2ccccn2)n1` (centres undefined), the cytotoxicity at 10 µM falls from 7.69% to -3.49%.

Going from `CC(C)COc1ccccc1C(N)CC(C)C` (centres undefined) to `CC(C)CN(Cc1nc2c(cnn2C)c(=O)[nH]1)C(C)C`, the cytotoxicity at 10 µM falls from -5.27% to -9.96%.

Compared with `N#Cc1c(Cl)nsc1NCc1ccc(N2CCC(CO)CC2)cc1`, `O=C(NCc1ccc(F)cc1)N1CCN(CC(O)C2CC2)CC1` (centres undefined) is higher in cytotoxicity at 10 µM: -4.73% for the first, 8.88% for the second.

Compared with `CN(c1cccc2ccccc12)S(=O)(=O)c1cc(C(=O)O)cs1`, `CNc1nc(CNC(=O)Nc2cccc(F)c2)cs1` is lower in cytotoxicity at 10 µM: -2.88% for the first, -5.45% for the second.

Going from `CC(c1ccc(Cl)cc1)N1CCN(CCCS(N)(=O)=O)CC1` (centres undefined) to `Cn1ccnc1COc1ccc(CN2CCN(CCO)CC2)cc1`, the cytotoxicity at 10 µM falls from -1.44% to -10.2%.

Compared with `Cc1ccc(S(=O)(=O)NCC(C)C#N)cc1Br` (centres undefined), `CCCc1noc(CNc2cc(C[S+](C)[O-])ccc2Cl)n1` (centres undefined) is lower in cytotoxicity at 10 µM: 0.727% for the first, -5.18% for the second.

First: NS(=O)(=O)c1cc(C(=O)N2CCCCC2)cs1
Second: COC(=O)c1sccc1CN1CCN(C(=O)c2ccc(C)o2)CC1
The cytotoxicity at 10 µM of the first is lower: -0.174% for the first, 2.37% for the second.

Going from `CCOC1CCCN(C(=O)c2[nH]nc(C(C)C)c2Br)C1` (centres undefined) to `Cc1ccc(OCC2CCCN(C(=O)c3csc(CN(C)C)n3)C2)cc1` (centres undefined), the cytotoxicity at 10 µM rises from -6.78% to -3.16%.

First: NC(=O)C1=NC2=NS(=O)(=O)c3ccccc3N2N1Cc1ccccc1Cl
Second: CN1CCN(Cc2ccccc2CNC(=O)c2ccc(Br)cc2F)CC1
The cytotoxicity at 10 µM of the first is lower: -10.9% for the first, 4.65% for the second.

First: COCC1CCN(CCCc2cn[nH]c2)CC1
Second: COc1ccc(CNC(=O)N2CCC(Cc3cnn(C)c3)C2)cc1C (centres undefined)
The cytotoxicity at 10 µM of the first is higher: 11.3% for the first, -9.52% for the second.

Going from `CN(CC(F)(F)F)C(=O)CNC(=O)N1CCC(N2CCCC2)C1` (centres undefined) to `CN(C)C(=O)CN1CC[C@H]2CN(C3CCOCC3)C[C@@H]2C1=O`, the cytotoxicity at 10 µM falls from 3.72% to -3.84%.

Compared with `Cc1nnnn1-c1cc(NCc2cccc(C#N)c2)ccc1F`, `CN1CCCC1c1cc2cccnc2n1Cc1ccc(F)cc1` (centres undefined) is lower in cytotoxicity at 10 µM: 7.09% for the first, 5.44% for the second.

Going from `CCN(CC)c1ncc(CNCC2CCCn3ccnc32)s1` (centres undefined) to `Cc1cnccc1Cn1ccnc1C1CCOC1` (centres undefined), the cytotoxicity at 10 µM rises from -29.9% to -2.53%.

Compared with `COCC(=O)N1CCN(C(=O)CCc2ccsc2)CC1`, `CC(C)[C@@H]1CN(C(=O)c2ccsc2)C[C@H]1C(=O)O` is higher in cytotoxicity at 10 µM: -17% for the first, 12.8% for the second.

Compared with `CCC(CC)c1cc(CNC(=O)N2CCOC(C)C2)on1` (centres undefined), `Cc1cc(N2C[C@H](NC(=O)C3(C#N)CCOCC3)[C@@H](C(C)C)C2)ccn1` is lower in cytotoxicity at 10 µM: 0.433% for the first, -4.1% for the second.

Compared with `Cc1noc(C)c1CCN1CCCC1c1nc2cc(F)ccc2[nH]1` (centres undefined), `Cc1nc(C)n(CC2CCCN2Cc2cn3c(C)cccc3n2)n1` (centres undefined) is lower in cytotoxicity at 10 µM: 9.3% for the first, 2.02% for the second.

First: Cc1cc(N2CCC(n3cc(CN4CCSCC4)nn3)CC2)ccn1
Second: CN1CCN(Cc2cnc3n2CCN(Cc2cccs2)C3)CC1
The cytotoxicity at 10 µM of the first is lower: -12.5% for the first, -3.24% for the second.

Compared with `COc1ccc2c(c1)OCC(CNC(=O)NC(C)(C)C)C2` (centres undefined), `CCOC1COC2(CCN(Cc3ccc(C)c(C)c3)CC2)C1` (centres undefined) is lower in cytotoxicity at 10 µM: -8.54% for the first, -11.2% for the second.

Compared with `NC(=O)c1csc(N2CCN(Cc3cccc4nsnc34)CC2)n1`, `O=C(O)C1(n2ccnc2)CCN(Cc2cc3ccccc3o2)CC1` is lower in cytotoxicity at 10 µM: 0.5% for the first, -6.34% for the second.

Going from `O=C(CCCNCc1ccccc1)N1CCCn2cncc2C1` to `CCN1CCn2c(C)cnc2C12CCN(C(=O)Cc1ccccc1)CC2`, the cytotoxicity at 10 µM rises from -3.32% to 4.59%.

Going from `O=S1(=O)C[C@@H]2[C@H](C1)N(Cc1cc(Cl)cc(Cl)c1)CCN2CCO` to `CN1CCN(C(=O)N2C[C@@H]3CC[C@H]2CN(Cc2ccccc2)C3)CC1`, the cytotoxicity at 10 µM falls from 0.303% to -7.71%.

First: O=C(O)c1ccnc(-c2ccnc(NCCc3nc4c(s3)CCC4)n2)c1
Second: CCc1nccn1C1CCCN(C(=O)CCCNc2ncccn2)C1 (centres undefined)
The cytotoxicity at 10 µM of the first is lower: -4.23% for the first, -1.3% for the second.

Compared with `CCC(C(=O)NC1(CN2CCOCC2)CCCC1)n1cccn1` (centres undefined), `CN1C(=O)C2(CCN(CC3CC3)CC2)c2ccccc21` is lower in cytotoxicity at 10 µM: 4.52% for the first, 3.16% for the second.

First: O=C(NCc1ccc2c(c1)OCO2)c1ccccc1C1CCNC1 (centres undefined)
Second: O=C1CC2(CCN(Cc3ccncc3)C2)CN1c1ccc2c(c1)OCO2 (centres undefined)
The cytotoxicity at 10 µM of the first is higher: -3.6% for the first, -74.1% for the second.

Going from `CCCC(Nc1nc(COCC)nc2c1CCNCC2)c1nccn1C` (centres undefined) to `CCOc1ncccc1NC(=O)NC1CCCN(c2ncccn2)C1` (centres undefined), the cytotoxicity at 10 µM falls from -10.3% to -10.6%.

First: CCS(=O)(=O)CCNC(=O)[C@@]12CNC[C@@H]1CN(C1CCCC1)C2
Second: O=C(NCC1CCC2(CCNCC2)O1)C1CC1 (centres undefined)
The cytotoxicity at 10 µM of the first is lower: -20.3% for the first, -5.01% for the second.

First: Cc1cc(NC(=O)N(CCO)Cc2ccsc2)no1
Second: Cn1ncc2c1CCCC2NCc1cc(Br)cs1 (centres undefined)
The cytotoxicity at 10 µM of the first is lower: -5.57% for the first, -0.481% for the second.

Compared with `Cc1nc(C)n(CC2CCCCN2Cc2ncc(C(C)(C)C)o2)n1` (centres undefined), `Cc1occc1C(=O)N1CCO[C@H]2[C@@H](Oc3ccccn3)CC[C@@H]21` is higher in cytotoxicity at 10 µM: 0.299% for the first, 2.37% for the second.
